Assay [1] deals with T1, Serine/threonine-protein kinase D1 (Homo sapiens) (UniProt Q15139).
T1 sequence (whole entry): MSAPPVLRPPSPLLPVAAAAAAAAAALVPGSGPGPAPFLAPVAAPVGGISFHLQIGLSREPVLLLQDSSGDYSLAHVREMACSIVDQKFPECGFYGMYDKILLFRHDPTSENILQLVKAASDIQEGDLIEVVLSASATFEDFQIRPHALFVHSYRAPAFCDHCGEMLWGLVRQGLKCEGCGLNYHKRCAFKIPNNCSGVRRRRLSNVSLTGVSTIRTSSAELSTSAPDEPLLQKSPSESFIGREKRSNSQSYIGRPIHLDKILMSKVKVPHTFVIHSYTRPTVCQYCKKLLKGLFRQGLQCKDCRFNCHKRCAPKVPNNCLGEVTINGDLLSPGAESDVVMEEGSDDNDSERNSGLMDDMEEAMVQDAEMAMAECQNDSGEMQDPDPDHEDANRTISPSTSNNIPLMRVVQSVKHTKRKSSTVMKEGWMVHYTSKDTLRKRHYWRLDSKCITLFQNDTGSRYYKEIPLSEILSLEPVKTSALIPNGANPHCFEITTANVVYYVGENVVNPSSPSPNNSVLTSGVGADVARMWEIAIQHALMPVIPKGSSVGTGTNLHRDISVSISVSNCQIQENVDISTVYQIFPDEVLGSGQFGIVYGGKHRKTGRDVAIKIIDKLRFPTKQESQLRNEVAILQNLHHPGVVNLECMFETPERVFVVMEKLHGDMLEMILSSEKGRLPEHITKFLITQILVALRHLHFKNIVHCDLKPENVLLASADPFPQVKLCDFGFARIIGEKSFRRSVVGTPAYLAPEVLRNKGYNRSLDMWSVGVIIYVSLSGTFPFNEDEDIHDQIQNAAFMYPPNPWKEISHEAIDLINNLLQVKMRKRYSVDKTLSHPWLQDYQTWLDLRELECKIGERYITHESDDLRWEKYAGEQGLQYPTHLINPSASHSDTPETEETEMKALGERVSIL
Briefly: Inhibition of PKD1 assessed as residual activity at 10 uM.

The target in assay [2] is Protein kinase C eta type (Homo sapiens) (UniProt P24723). Briefly: Inhibition of PRKCH assessed as residual activity at 10 uM relative to control.
Chain of Protein kinase C eta type (Homo sapiens) (P24723 whole entry): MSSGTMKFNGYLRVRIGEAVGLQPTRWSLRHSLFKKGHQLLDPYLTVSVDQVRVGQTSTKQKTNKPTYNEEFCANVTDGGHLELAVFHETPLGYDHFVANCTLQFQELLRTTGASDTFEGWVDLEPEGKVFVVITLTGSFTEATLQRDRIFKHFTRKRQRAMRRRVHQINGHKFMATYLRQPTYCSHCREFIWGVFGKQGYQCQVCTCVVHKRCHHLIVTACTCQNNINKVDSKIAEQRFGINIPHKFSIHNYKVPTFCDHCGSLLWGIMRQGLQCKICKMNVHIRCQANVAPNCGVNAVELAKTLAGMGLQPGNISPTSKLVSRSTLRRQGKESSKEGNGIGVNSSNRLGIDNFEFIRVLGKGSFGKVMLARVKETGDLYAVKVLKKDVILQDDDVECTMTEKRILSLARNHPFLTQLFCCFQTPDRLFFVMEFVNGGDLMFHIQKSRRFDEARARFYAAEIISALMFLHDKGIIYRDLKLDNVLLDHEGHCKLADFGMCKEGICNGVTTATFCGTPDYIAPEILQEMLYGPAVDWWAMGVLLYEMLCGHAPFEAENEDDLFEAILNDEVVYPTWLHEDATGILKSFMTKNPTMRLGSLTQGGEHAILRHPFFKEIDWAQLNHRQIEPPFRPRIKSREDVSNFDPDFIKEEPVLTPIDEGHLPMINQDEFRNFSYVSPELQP
The target in assay [3] is Cyclin-dependent kinase 18 (Homo sapiens) (UniProt Q07002). Briefly: Inhibition of PCTK3 assessed as residual activity at 10 uM relative to control.
Assay [4] concerns the target Interleukin-1 receptor-associated kinase 4 (Homo sapiens) (UniProt Q9NWZ3). Briefly: Inhibition of IRAK4 assessed as residual activity at 10 uM relative to control.
Assay [5] addresses Tyrosine-protein kinase BTK (Homo sapiens) (UniProt Q06187). Briefly: Inhibition of BTK assessed as residual activity at 10 uM relative to control.
Assay [6] concerns the target Serine/threonine-protein kinase PAK 5 (Homo sapiens) (UniProt Q9P286). Briefly: Inhibition of PAK7 assessed as residual activity at 10 uM relative to control.
For assay [7], the target named is T2, Ephrin type-B receptor 3 (Homo sapiens) (UniProt P54753).
T2 sequence (whole entry): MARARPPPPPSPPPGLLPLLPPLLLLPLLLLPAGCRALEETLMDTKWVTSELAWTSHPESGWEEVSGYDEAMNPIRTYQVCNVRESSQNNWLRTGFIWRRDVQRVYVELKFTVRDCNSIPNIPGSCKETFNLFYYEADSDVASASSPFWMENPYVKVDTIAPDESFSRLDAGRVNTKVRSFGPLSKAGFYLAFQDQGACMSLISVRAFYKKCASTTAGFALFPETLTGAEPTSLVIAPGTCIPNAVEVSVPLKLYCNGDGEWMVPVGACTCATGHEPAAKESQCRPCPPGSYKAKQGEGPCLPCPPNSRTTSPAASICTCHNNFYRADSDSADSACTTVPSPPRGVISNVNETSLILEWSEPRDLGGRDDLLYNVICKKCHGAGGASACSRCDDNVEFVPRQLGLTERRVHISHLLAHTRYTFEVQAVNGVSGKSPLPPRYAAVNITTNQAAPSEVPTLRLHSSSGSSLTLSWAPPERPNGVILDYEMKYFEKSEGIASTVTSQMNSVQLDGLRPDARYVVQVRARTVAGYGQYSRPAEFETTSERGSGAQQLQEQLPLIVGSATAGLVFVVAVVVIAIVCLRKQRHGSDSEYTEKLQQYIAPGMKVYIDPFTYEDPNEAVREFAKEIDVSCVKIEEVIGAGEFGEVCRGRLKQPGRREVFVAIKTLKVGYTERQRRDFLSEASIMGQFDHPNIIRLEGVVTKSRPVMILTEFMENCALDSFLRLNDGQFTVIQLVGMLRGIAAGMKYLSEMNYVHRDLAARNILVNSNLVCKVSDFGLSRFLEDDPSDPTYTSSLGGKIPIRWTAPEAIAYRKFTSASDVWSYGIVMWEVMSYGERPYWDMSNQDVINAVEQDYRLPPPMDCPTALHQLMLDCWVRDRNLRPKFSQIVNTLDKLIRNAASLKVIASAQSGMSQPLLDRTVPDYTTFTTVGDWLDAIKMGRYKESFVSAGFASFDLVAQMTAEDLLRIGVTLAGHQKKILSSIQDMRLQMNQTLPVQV
Briefly: Inhibition of EPH-B3 assessed as residual activity at 10 uM. The essentials: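 Standard radioactivity-based enzymatic kinase assays on a 131-kinase panel run by the Dundee profiling service; residual kinase activity recorded.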

Assay [8] concerns the target Serine/threonine-protein kinase 3 (Homo sapiens) (UniProt Q13188). Briefly: Inhibition of MST2 assessed as residual activity at 1 uM.
The target of assay [9] is Tyrosine-protein kinase SYK (Homo sapiens) (UniProt P43405). Briefly: Inhibition of SYK assessed as residual activity at 1 uM.
Assay [10] has as its target Serine/threonine-protein kinase D2 (Homo sapiens) (UniProt Q9BZL6). Briefly: Inhibition of PRKD2 assessed as residual activity at 10 uM relative to control.
Assay [11] has as its target Death-associated protein kinase 2 (Homo sapiens) (UniProt Q9UIK4). Briefly: Inhibition of DAPK2 assessed as residual activity at 10 uM relative to control. The essentials:
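Competition kinase-binding assay (KINOMEscan) across a non-redundant panel of 329 kinases beyond the radiometric panel; residual binding expressed relative to control.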

Assay [12] addresses Dual specificity mitogen-activated protein kinase kinase 1 (Homo sapiens) (UniProt Q02750). Briefly: Inhibition of MKK1 assessed as residual activity at 1 uM.
Assay [13] addresses Leucine-rich repeat serine/threonine-protein kinase 2 (Homo sapiens) (UniProt Q5S007). Conditions: 0.01 to 1 uM.
Assay [14] has as its system Mast/stem cell growth factor receptor Kit (Homo sapiens), P10721 [V559D]. Briefly: Inhibition of KIT V559D mutant assessed as residual activity at 10 uM relative to control.
Assay [15] deals with Proto-oncogene tyrosine-protein kinase ROS (Homo sapiens) (UniProt P08922). Briefly: Inhibition of ROS1 assessed as residual activity at 10 uM relative to control.

Activity calls are given as the source filed them. The rule behind the calls is not given here.

Chain of Tyrosine-protein kinase BTK (Homo sapiens) (Q06187 whole entry): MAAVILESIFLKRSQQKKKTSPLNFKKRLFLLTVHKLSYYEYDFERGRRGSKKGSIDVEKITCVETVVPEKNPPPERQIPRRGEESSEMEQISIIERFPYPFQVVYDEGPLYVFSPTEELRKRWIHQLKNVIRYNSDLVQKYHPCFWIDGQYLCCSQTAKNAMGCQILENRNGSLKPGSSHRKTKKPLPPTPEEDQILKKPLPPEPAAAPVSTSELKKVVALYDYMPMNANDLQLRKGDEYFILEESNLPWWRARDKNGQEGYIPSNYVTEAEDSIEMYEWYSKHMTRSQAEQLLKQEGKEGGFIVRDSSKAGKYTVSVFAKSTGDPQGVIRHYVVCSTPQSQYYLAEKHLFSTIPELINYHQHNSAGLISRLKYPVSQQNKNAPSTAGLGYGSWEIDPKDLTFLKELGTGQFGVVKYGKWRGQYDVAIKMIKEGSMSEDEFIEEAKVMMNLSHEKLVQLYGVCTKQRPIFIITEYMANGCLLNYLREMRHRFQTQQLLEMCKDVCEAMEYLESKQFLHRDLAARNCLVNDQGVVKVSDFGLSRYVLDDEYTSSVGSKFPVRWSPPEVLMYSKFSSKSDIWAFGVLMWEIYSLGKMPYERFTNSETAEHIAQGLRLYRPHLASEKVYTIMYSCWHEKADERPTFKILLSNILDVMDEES
Chain of Dual specificity mitogen-activated protein kinase kinase 1 (Homo sapiens) (Q02750 whole entry): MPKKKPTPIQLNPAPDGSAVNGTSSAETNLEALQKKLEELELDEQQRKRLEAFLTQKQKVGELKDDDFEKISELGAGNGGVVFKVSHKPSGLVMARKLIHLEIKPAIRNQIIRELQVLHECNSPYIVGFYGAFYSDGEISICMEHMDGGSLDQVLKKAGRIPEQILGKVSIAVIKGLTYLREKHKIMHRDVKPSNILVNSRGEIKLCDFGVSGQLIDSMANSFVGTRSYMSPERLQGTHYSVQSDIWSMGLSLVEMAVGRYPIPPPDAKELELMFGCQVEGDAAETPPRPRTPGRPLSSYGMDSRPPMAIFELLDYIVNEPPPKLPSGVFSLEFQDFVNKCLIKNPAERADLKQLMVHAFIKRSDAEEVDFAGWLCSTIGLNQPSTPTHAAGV
Chain of Leucine-rich repeat serine/threonine-protein kinase 2 (Homo sapiens) (Q5S007 whole entry): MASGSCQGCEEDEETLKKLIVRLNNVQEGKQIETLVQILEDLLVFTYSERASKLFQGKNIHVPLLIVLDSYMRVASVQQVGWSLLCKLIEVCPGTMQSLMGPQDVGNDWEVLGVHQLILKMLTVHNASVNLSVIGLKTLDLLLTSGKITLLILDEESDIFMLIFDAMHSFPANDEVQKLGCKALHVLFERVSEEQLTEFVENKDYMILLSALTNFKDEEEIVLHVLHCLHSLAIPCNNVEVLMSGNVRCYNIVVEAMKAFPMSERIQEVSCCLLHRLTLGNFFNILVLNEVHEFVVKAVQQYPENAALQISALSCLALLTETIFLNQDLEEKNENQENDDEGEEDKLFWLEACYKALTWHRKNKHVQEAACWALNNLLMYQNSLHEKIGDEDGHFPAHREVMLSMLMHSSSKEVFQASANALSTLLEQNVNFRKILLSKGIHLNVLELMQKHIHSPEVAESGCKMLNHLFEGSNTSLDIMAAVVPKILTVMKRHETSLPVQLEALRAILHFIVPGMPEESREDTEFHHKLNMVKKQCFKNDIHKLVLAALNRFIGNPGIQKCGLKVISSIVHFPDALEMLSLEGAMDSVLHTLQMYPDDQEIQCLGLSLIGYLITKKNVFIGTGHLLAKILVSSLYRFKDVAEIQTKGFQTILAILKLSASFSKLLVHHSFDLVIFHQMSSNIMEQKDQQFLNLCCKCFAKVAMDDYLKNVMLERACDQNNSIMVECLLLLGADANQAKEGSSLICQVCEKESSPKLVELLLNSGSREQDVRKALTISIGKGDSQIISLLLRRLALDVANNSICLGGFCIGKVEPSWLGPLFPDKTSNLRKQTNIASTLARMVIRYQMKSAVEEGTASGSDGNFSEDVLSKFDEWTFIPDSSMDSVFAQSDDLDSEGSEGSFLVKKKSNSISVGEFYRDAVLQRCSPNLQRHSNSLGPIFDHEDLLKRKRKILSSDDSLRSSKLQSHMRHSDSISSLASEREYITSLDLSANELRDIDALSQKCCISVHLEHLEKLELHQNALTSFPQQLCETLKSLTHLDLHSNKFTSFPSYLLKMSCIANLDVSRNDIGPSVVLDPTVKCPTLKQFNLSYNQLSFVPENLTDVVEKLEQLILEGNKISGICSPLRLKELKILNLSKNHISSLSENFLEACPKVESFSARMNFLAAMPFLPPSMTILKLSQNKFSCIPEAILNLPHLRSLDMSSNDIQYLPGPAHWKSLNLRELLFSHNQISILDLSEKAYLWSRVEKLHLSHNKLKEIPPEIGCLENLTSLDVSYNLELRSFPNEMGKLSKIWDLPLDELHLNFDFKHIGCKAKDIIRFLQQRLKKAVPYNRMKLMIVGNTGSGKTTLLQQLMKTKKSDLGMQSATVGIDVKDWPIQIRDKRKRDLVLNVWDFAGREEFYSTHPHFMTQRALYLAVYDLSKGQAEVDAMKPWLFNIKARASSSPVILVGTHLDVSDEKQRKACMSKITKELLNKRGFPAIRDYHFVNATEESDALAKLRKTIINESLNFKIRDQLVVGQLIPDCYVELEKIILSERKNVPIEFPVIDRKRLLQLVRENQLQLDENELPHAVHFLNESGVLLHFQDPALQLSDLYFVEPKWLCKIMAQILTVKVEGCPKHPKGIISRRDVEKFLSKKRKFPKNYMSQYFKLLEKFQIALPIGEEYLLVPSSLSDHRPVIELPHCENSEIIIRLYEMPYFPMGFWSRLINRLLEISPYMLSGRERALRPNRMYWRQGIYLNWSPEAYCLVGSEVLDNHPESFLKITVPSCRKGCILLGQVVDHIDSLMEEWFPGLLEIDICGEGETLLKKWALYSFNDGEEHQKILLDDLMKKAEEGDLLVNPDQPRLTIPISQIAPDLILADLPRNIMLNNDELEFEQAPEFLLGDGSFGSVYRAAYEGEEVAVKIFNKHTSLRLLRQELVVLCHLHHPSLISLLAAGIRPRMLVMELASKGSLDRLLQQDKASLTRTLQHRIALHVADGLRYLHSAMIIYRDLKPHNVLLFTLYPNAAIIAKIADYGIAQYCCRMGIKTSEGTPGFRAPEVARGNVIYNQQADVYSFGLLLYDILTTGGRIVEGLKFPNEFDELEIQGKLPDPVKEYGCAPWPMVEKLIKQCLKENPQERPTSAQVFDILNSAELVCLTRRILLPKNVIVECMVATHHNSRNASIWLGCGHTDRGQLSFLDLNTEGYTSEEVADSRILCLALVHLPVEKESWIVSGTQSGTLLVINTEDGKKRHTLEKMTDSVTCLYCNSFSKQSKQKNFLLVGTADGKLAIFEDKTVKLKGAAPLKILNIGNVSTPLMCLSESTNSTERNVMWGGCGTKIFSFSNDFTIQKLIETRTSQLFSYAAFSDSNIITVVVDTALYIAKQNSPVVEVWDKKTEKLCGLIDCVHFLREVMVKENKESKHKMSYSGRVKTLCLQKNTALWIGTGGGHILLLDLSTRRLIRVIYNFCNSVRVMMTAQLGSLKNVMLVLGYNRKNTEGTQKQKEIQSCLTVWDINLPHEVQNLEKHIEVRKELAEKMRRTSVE
Chain of Death-associated protein kinase 2 (Homo sapiens) (Q9UIK4 whole entry, looked up): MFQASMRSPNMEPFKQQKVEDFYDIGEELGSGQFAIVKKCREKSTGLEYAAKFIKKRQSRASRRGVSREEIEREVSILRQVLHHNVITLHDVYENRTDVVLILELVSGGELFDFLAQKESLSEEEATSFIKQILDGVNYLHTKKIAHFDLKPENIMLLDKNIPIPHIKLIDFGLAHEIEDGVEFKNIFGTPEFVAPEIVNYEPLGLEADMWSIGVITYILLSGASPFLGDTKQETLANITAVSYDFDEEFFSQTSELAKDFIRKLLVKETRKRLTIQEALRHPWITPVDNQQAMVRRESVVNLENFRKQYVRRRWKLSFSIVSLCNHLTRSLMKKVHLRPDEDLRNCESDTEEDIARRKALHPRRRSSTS
Chain of Interleukin-1 receptor-associated kinase 4 (Homo sapiens) (Q9NWZ3 whole entry): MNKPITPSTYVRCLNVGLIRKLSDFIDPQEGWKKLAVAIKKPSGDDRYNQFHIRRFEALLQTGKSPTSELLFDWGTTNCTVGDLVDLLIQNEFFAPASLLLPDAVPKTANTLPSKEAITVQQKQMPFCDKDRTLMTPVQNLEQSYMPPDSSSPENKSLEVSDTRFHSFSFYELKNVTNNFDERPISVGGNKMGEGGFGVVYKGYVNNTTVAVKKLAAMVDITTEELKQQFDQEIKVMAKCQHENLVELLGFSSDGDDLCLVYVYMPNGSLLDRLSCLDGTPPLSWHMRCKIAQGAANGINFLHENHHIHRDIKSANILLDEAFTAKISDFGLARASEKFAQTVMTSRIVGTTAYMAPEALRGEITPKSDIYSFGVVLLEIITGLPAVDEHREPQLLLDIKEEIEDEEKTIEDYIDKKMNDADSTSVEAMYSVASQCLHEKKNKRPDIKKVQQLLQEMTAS

With `O=C(Nc1cccnc1)c1cc(-c2ccnc(F)c2)ccc1OCc1ccccc1`, the Activity is 76% in [1]; 59% in assay [2]; 58% in assay [3]; 58% in assay [4]; 64% in assay [5]; 69% in [6]. The Activity stood at 113% in assay [7]; 103% in [8]; 115% in [9]; 74% in assay [10]; 69% in assay [11]; 77% in assay [12]. The Activity in assay [14] worked out at 70%; in assay [15], 73%. In [13], the inhibition result is “Active”.

For the origin of these results see ChEMBL document CHEMBL2203081 (Bioorg Med Chem Lett, 2012).
